Each block holds one molecule with its values, some of them ahead of it. Where a SMILES comes first, the peptide text is derived from it. Where no end group is shown, it is not given here. [ ]: non-standard residue; d: D form.
How the values were obtained:
Aβ42 peptide [1] = target: T1, Aβ42 peptide (Homo sapiens, UniProt P05067); assay: ThT fluorescence assay of Aβ42 aggregation inhibition; format: biochemical; conditions: 72 h, 37 °C; for inhibition of Aβ42 aggregation (ThT assay): peptide 5 µM + Aβ42 5 µM; for inhibition of Aβ42 peptide aggregation (ThT assay): peptide 160 µM + Aβ42 5 µM
T1 sequence (P05067 672-713): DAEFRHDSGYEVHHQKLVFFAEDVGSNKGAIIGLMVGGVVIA

[2] = system: Aβ42-induced apoptosis in PC-12-derived neurons; assay: Apoptosis assay; format: cell-based, rat; conditions: Aβ42 10 µM + NT peptide 10 µM, 24 h, n = 3
Serum stability = format: in vitro ADME; conditions: human, 50% human serum
Summary of the method: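 Test peptide at 150 μM final in 50% human serum, 37 °C. Aliquots were taken at 0, 6, 12, 24, 48 and 72 h and mixed 1:1 with acetonitrile to precipitate serum proteins. Samples were held 30 min at 4 °C, then centrifuged at 10,000 rpm for 30 min at 4 °C. The supernatant was analysed by RP-HPLC for percentage of intact peptide. Compound-free serum served as blank.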

Aβ42 peptide [3] = target: T1, Aβ42 peptide; assay: FTIR spectroscopy of β-sheet content; conditions: Aβ42 20 µM + peptide 20 µM, PBS pH 7.4, 37 °C, 7 days; β-sheet 1610–1640, α-helix 1640–1660 cm^–1
Aβ42 peptide [4] = target: T1, Aβ42 peptide; assay: HR-TEM of fibril formation; conditions: for Aβ42 fibril structure after coincubation (HR-TEM): Aβ42 coincubated with peptide at 37 °C for 7 days; for fibril formation of the peptide incubated alone (HR-TEM): 7 days, 37 °C
MTT cell viability = format: cell-based; conditions: rat, NGF-differentiated PC-12-derived neurons
Summary of the method: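 PC-12 cells seeded at 1×10^4/well and grown 24 h at 37 °C, 5% CO2. At 50–60% confluence they were differentiated with 100 ng/mL NGF in DMEM with reduced horse serum. Test peptide (5–160 μM) was added for 24 h. MTT (5 mg/mL in PBS) was added for 4 h at 37 °C, and formazan was dissolved in DMSO/methanol 1:1. A570 was read; viability = (treated − blank)/(control − blank) × 100.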

[5] = target: amyloid beta (1–42) peptide (human); assay: ITC
Chain of amyloid beta (1–42) peptide (human) (P05067 672-713): as above

Molecule: CC(C)C[C@@H](NC(=O)[C@H](N)CCCCN)C(=O)N[C@H](CC(C)C)C(=O)N[C@H](Cc1ccccc1)C(=O)N[C@H](Cc1ccccc1)C(=O)N[C@H](C)C(N)=O [NT-02] (H-[dK][dL][dL][dF][dF][dA]-NH2)
inhibition of Aβ42 aggregation (ThT assay) (Aβ42 peptide [1]): 57.61% | inhibition of Aβ42 peptide aggregation (ThT assay) (Aβ42 peptide [1]): about 78.96% | apoptotic cells (PI fluorescence intensity) [2]: 2.84 fold | remaining at 72 h, 150 μM (Serum stability): 95.5% | FTIR C=O amide peak of Aβ42 treated with peptide (Aβ42 peptide [3]): 1642.76 cm^–1 | Aβ42 fibril structure after coincubation (HR-TEM) (Aβ42 peptide [4]): Absence of the fibril structure | fibril formation of the peptide incubated alone (HR-TEM) (Aβ42 peptide [4]): no fibril formation was observed

Molecule: CC(C)C[C@@H](NC(=O)[C@H](N)CCCCN)C(=O)N[C@H](CC(C)C)C(=O)N[C@H](Cc1ccccc1)C(=O)N[C@H](Cc1ccccc1)C(N)=O [NT-03] (H-[dK][dL][dL][dF][dF]-NH2)
inhibition of Aβ42 aggregation (ThT assay) (Aβ42 peptide [1]): 54.26% | inhibition of Aβ42 peptide aggregation (ThT assay) (Aβ42 peptide [1]): ~80.63% | apoptotic cells (PI fluorescence intensity) [2]: 6.21 fold | remaining at 72 h, 150 μM (Serum stability): 91.6% | Aβ42 fibril structure after coincubation (HR-TEM) (Aβ42 peptide [4]): Absence of the fibril structure | fibril formation of the peptide incubated alone (HR-TEM) (Aβ42 peptide [4]): no fibril formation was observed

Molecule: CC(C)C[C@@H](N)C(=O)N[C@H](CC(C)C)C(=O)N[C@H](Cc1ccccc1)C(=O)N[C@H](Cc1ccccc1)C(=O)N[C@H](C)C(N)=O [NT-06] (H-[dL][dL][dF][dF][dA]-NH2)
viability at 24 h, 160 µM (MTT cell viability): 71.7%

Molecule: CC(C)C[C@@H](N)C(=O)N[C@H](CC(C)C)C(=O)N[C@H](Cc1ccccc1)C(=O)N[C@H](Cc1ccccc1)C(N)=O [NT-07] (H-[dL][dL][dF][dF]-NH2)
viability at 24 h, 160 µM (MTT cell viability): 42.5%

Molecule: CC(C)C[C@@H](N)C(=O)N[C@H](Cc1ccccc1)C(=O)N[C@H](Cc1ccccc1)C(=O)N[C@H](C)C(=O)N[C@H](CCC(=O)O)C(N)=O [NT-08] (H-[dL][dF][dF][dA][dE]-NH2)
viability at 24 h, 160 µM (MTT cell viability): 50.1%

Molecule: CC(C)C[C@@H](N)C(=O)N1CCC[C@@H]1C(=O)N[C@H](Cc1ccccc1)C(=O)N[C@H](Cc1ccccc1)C(=O)N[C@H](C)C(=O)N[C@H](CCC(=O)O)C(N)=O [NT-13] (H-[dL][dP][dF][dF][dA][dE]-NH2)
inhibition of Aβ42 aggregation (ThT assay) (Aβ42 peptide [1]): 48.41% | inhibition of Aβ42 peptide aggregation (ThT assay) (Aβ42 peptide [1]): ~79.88% | apoptotic cells (PI fluorescence intensity) [2]: 4.13 fold | remaining at 72 h, 150 μM (Serum stability): 90.4% | FTIR C=O amide peak of Aβ42 treated with peptide (Aβ42 peptide [3]): 1645.94 cm^–1 | Aβ42 fibril structure after coincubation (HR-TEM) (Aβ42 peptide [4]): Absence of the fibril structure | fibril formation of the peptide incubated alone (HR-TEM) (Aβ42 peptide [4]): no fibril formation was observed

inhibition of Aβ42 aggregation (ThT assay) (Aβ42 peptide [1]): 41.87%
Molecule: CC(C)C[C@@H](NC(=O)[C@H](N)CCCCN)C(=O)N[C@@H](C(=O)N[C@H](Cc1ccccc1)C(=O)N[C@H](Cc1ccccc1)C(N)=O)C(C)C [NT-15, reference compound]

Ka [5]: 142000 M⁻¹
B1: NT-13 (peptide)
peptide: [dL][dP][dF][dF][dA][dE]-NH2
modifications: N-terminus assumed
SMILES: CC(C)C[C@@H](N)C(=O)N1CCC[C@@H]1C(=O)N[C@H](Cc1ccccc1)C(=O)N[C@H](Cc1ccccc1)C(=O)N[C@H](C)C(=O)N[C@H](CCC(=O)O)C(N)=O

Ka [5]: 3.47e+06 M⁻¹
B2: NT-03 (peptide)
peptide: [dK][dL][dL][dF][dF]-NH2
modifications: N-terminus assumed
SMILES: CC(C)C[C@@H](NC(=O)[C@H](N)CCCCN)C(=O)N[C@H](CC(C)C)C(=O)N[C@H](Cc1ccccc1)C(=O)N[C@H](Cc1ccccc1)C(N)=O

Ka [5]: 2.25e+06 M⁻¹
B3: NT-02 (peptide)
peptide: [dK][dL][dL][dF][dF][dA]-NH2
modifications: N-terminus assumed
SMILES: CC(C)C[C@@H](NC(=O)[C@H](N)CCCCN)C(=O)N[C@H](CC(C)C)C(=O)N[C@H](Cc1ccccc1)C(=O)N[C@H](Cc1ccccc1)C(=O)N[C@H](C)C(N)=O
